Measured values as given in ChEMBL document CHEMBL1139583, “Design, synthesis and evaluation of racemic 1-(4-hydroxyphenyl)-2-[3-(substituted phenoxy)-2-hydroxy-1-propyl]amino-1-propanol hydrochlorides as novel uterine relaxants” (Bioorg Med Chem Lett, 2005).

Experiments:
Format in all cases: functional
Rattus norvegicus [1] = species: Rattus norvegicus; test: Delayed onset of labour in rat by comparing with control at 10 mg
Method in brief: (§1)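 Pregnant Sprague–Dawley rats, six per dose group, dosed orally at 10 and 15 mg/kg/day from gestation day 13 to 21. Reference agent given at 10 mg/kg/day p.o. Onset of labour compared with control.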

Rattus norvegicus [2] = species: Rattus norvegicus; test: Delayed onset of labour in rat by comparing with control at 15 mg; method in brief: as §1
Rattus norvegicus [3] = species: Rattus norvegicus; test: cAmp released in rat at 10 mg
Method in brief: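 Oral dosing of virgin female Sprague–Dawley rats in oestrus. Rats killed 3 h later. Uterine strips weighed and homogenized in Tris–EDTA, then centrifuged at 12,000g. Supernatant TCA removed by ether extraction and pH set to 7.5. cAMP measured by [³H]cAMP competitive binding assay against 0–16 pmol standards, 2 h at 2–8 °C, charcoal separation, scintillation counting.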

Rattus norvegicus [4] = species: Rattus norvegicus; test: Inhibition of oxytocin induced contraction required for uterine relaxant activity in isolated rat uterus preparation

COCCc1ccc(OCC(O)CNC(C)C(O)c2ccc(O)cc2)cc1.Cl (centres undefined)
Activity (Rattus norvegicus [1]): 27.1 h
Activity (Rattus norvegicus [2]): 33.7 h
Activity (Rattus norvegicus [3]): 3.66 pmol
IC50 (Rattus norvegicus [4]): 6.02 µmol

CC(NCC(O)COc1ccc(CC(N)=O)cc1)C(O)c1ccc(O)cc1.Cl (centres undefined)
Activity (Rattus norvegicus [1]): 24 h
Activity (Rattus norvegicus [2]): 31.7 h
Activity (Rattus norvegicus [3]): 3.56 pmol
IC50 (Rattus norvegicus [4]): 6.32 µmol

CC(=O)Nc1ccc(OCC(O)CNC(C)C(O)c2ccc(O)cc2)cc1.Cl (centres undefined)
Activity (Rattus norvegicus [1]): 25 h
Activity (Rattus norvegicus [2]): 31.8 h
Activity (Rattus norvegicus [3]): 3.48 pmol
IC50 (Rattus norvegicus [4]): 6.07 µmol

CC(=O)Nc1ccc(OCC(O)CNC(C)C(O)c2ccc(O)cc2)c(C(C)=O)c1.Cl (centres undefined)
Activity (Rattus norvegicus [1]): 23.7 h
Activity (Rattus norvegicus [2]): 30.1 h
Activity (Rattus norvegicus [3]): 3.53 pmol
IC50 (Rattus norvegicus [4]): 6.58 µmol

CC(COc1ccccc1)NC(C)C(O)c1ccc(O)cc1.Cl (centres undefined) [ISOXSUPRINE HYDROCHLORIDE]
Activity (Rattus norvegicus [1]): 31.6 h
Activity (Rattus norvegicus [3]): 5.03 pmol
IC50 (Rattus norvegicus [4]): 9.15 µmol
